Experimental data taken from ChEMBL document CHEMBL6092224, “The Discovery and Preclinical Profile of ALG-000184, a Prodrug of the Potent Hepatitis B Virus Capsid Assembly Modulator ALG-001075” (J Med Chem, 2024).

Assays:
[1] = Plasma protein binding in Cynomolgous monkey at 1 uM incubated for 4 to 24 hrs by equilibrium dialysis method; type: ADME, cell-free, Macaca fascicularis; details: cynomolgus monkey, time 4-24 hrs, read-out: PPB (converted)
How it was run: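 Rapid equilibrium dialysis in mouse, rat, dog, monkey or human plasma for 4 or 24 h; test concentrations 1, […].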

[2] = tested on: Hepatitis B virus; assay: Antiviral activity against HBV infected in human primary hepatocyte cells assessed as decrease in HBsAg level pre-infected cells with virus followed by compound treatment for 3 days and subsequent replacement of medium with compound measured after 4 days by CLIA; type: functional, organism-based
[3] = Metabolic stability in Cynomolgous monkey hepatocytes assessed as half life at 1 uM incubated upto 180 mins; details: cynomolgus monkey
[4] = tested on: Hepatitis B virus; assay: Antiviral activity against HBV infected in human primary hepatocyte cells assessed as decrease in HBV DNA production pre-infected cells with virus followed by compound treatment for 3 days and subsequent replacement of medium with compound measured after 4 days by qPCR analysis; type: functional, organism-based
How it was run: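 Primary human hepatocytes, 80,000/well, infected at MOI 100 in medium with 4% PEG, 2% DMSO, 10% FBS for 24 h, then washed. Compound from 2000 nM in 1/5 dilutions added on day 5 and refreshed on day 8. Medium collected on day 12; extracellular HBV DNA extracted and quantified by qPCR. n = 5 independent experiments.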

[5] = Oral bioavailability in Sprague-Dawley rat at 5 mg/kg by LC-MS/MS analysis; type: ADME, organism-based; details: in vivo
How it was run: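 Fasted male C57BL6 mice, Sprague–Dawley rats, beagle dogs, cynomolgus monkeys; single IV dose 1 mg/kg or PO solution 5 mg/kg in 80% PEG 400 in water; plasma concentrations measured, noncompartmental analysis with nominal doses and times; F from PO vs IV AUC.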

[6] = molecular target: T1, Cytochrome P450 2B6 (Homo sapiens, UniProt P20813); assay: Induction of CYP2B6 (unknown origin) in human hepatocytes upto 30 uM; type: ADME, cell-based, Hepatocyte
T1 sequence (P20813 whole entry): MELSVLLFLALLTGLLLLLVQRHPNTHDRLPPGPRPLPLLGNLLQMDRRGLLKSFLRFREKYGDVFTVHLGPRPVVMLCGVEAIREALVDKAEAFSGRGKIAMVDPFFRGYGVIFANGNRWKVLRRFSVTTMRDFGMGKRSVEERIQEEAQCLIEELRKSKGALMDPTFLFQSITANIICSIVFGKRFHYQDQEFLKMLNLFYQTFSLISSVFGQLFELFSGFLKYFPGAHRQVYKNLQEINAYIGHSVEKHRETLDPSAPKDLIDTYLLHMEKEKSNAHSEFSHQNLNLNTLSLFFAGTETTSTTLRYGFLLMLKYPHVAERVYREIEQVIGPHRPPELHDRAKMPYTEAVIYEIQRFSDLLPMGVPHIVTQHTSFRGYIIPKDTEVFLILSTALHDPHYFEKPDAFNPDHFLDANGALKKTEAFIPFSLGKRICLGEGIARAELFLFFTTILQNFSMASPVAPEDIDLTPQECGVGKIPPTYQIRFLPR

## C#CC1(NC(=O)C(=O)c2c(C)c(C(=O)Nc3ccc(F)c(C#N)c3)n(C)c2C)COC1
[1]
  fraction unbound at 1 µM: 0.284
[2]
  EC50: 70 nM
[3]
  half-life at 1 µM: > 360 min
[4]
  EC50: 1.98 nM
[5]
  bioavailability: 62.8%
[6]
  Activity: Not_active
